For data set [1], the system named is Human immunodeficiency virus 1. In words: Antiviral activity against wild-type HIV1 3B infected in human MT2 cells assessed as inhibition of viral replication after 5 days by MTT assay. As to conditions: Human immunodeficiency virus 1, 3B, MT2, 120 h. In general terms: Tetrazolium assays rely on reduction of a dye to a coloured formazan, in cell work by metabolically active cells.

A short description of data set [2]: Therapeutic index, ratio of CC50 for human MT2 cells to EC50 for HIV1 3B. The data set is classed as cell-based. The conditions noted are these: read-out: Ratio CC50/EC50. The essentials: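 MT-2 cells at 1×10^5 cells/mL, HIV-III_B or mock infection at MOI 0.1, 5 days with graded compound, triplicate; MTT read-out at 595 nm. Index computed as CC50 (mock-infected cells) over EC50 (viral replication), both from dose-response curves.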

The target of data set [3] is Human immunodeficiency virus type 1 reverse transcriptase (Human immunodeficiency virus 1, UniProt Q72547). The data set is described as follows: Inhibition of HIV1 3B reverse transcriptase. In a few lines:
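Steady-state single-nucleotide incorporation: 6 nM RT (active-site titrated) pre-incubated at least 15 min with 1 μM 5'-radiolabeled primer/template, then at least 15 min on ice with inhibitor (DMSO under 2%, DMSO-only control). Started with 5 μM dTTP and 10 mM MgCl2 (final), 15 min at 37 °C, EDTA quench. Products resolved on 20% denaturing PAGE; hyperbolic fit gives IC50.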

Data set [4] relates to MT2. In words: Cytotoxicity against mock-infected human MT2 cells after 5 days by MTT assay. The data set is classed as cell-based. The conditions noted are these: mt2, 120 h. In a few lines:
(§1)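 Infected (Y181C, MOI 0.1) or mock-infected MT-2 cells at 1×10^5 cells/mL exposed 5 days to graded compound concentrations in RPMI 1640/10% dFBS/kanamycin, triplicate. Viability by MTT (5 h), acidified isopropanol lysis, absorbance 595 nm. CC50 read from triplicate-mean dose-response curves as concentration reducing viable cells by 50%.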

Data set [5] is described as follows: Therapeutic index, ratio of CC50 for HIV1 Y181C mutant infected human MT2 cells to EC50 for HIV1 with reverse transcriptase Y181C mutation. The data set is classed as cell-based. The conditions noted are these: read-out: Ratio CC50/EC50. In a few lines: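 MT-2 cells (1×10^5 cells/mL), infected with Y181C mutant HIV-1 at MOI 0.1 or mock-infected, were cultured 5 days in RPMI 1640 with 10% dFBS and kanamycin at varying compound concentrations, in triplicate. MTT was added for 5 h, cells were lysed with acidified isopropanol, and A595 was read. EC50 (50% inhibition of viral replication) and CC50 (50% loss of viable cells) came from averaged dose-response curves.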

Data set [6] relates to Human immunodeficiency virus 1. In words: Antiviral activity against nevirapine-resistant HIV1 with reverse transcriptase Y181C mutation in human MT2 cells assessed as inhibition of viral replication after 5 days by MTT assay. The format is functional, organism-based. The conditions noted are these: Human immunodeficiency virus 1, MT2, 120 h. The essentials:
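MT-2 cells at 1×10^5 cells/mL infected at MOI 0.1 (wild-type HIV-III_B or Y181C mutant), cultured 5 days in RPMI 1640 with 10% dFBS and kanamycin across a range of compound concentrations, triplicate wells. MTT added for 5 h, cells lysed with acidified isopropanol, A595 read. EC50 taken from dose-response curves of triplicate means as concentration inhibiting viral replication by 50%.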

The subject of data set [7] is MT2. In words: Cytotoxicity against HIV1 Y181C mutant infected human MT2 cells after 5 days by MTT assay. The format is cell-based. As to conditions: mt2, 120 h. The essentials:
as §1

In the case of `COc1ccc(OCCO)c(CCNC(=S)Nc2ccc(Br)cn2)c1`, the EC50 (commonly the concentration at which the effect is half-maximal) in data set [1] turned out to be 12 nM. Further, the selectivity ratio in data set [2] was found to be 83. In addition, the IC50 – broadly, the concentration that gives 50% inhibition – in data set [3] worked out at 19 nM. The CC50 – broadly, the concentration giving 50% cytotoxicity – in data set [4] was 1000 nM.

For `C#CCOc1ccc(OC)cc1CCNC(=S)Nc1ccc(Br)cn1`, the EC50 in data set [1] stood at 52 nM. Also, the selectivity ratio in data set [2] is 2. Moreover, in data set [4], the CC50 was 100 nM.

On to `COc1ccc(OCCCC#N)c(CCNC(=S)Nc2ccc(Br)cn2)c1`, for which the EC50 in data set [1] was determined as 50 nM. In addition, in data set [2], the selectivity ratio came to 76. The CC50 in data set [4] was 3800 nM.

As for `C#CCCOc1ccc(OC)cc1CCNC(=S)Nc1ccc(Br)cn1`, the EC50 in data set [1] was 26 nM; in data set [6], less than 200 nM. Moreover, the values for the selectivity ratio in data set [2] and in data set [5] were 38 and more than 20, respectively. In data set [3], this compound came in with an IC50 of 3.8 nM. The cytotoxic concentration (CC50) in data set [4] was determined as 1000 nM; in data set [7], 4000 nM.

With `C#CCOCCOc1ccc(OC)cc1CCNC(=S)Nc1ccc(Br)cn1`, in data set [1], the EC50 turned out to be 95 nM. This compound also came in with an IC50 in data set [3] of 41 nM. The CC50 in data set [4] is 9500 nM.

Regarding `C#CCOCCOCCOc1ccc(OC)cc1CCNC(=S)Nc1ccc(Br)cn1`, in data set [1], the EC50 stood at 390 nM. For the same compound, the selectivity ratio in data set [2] came out at 17. The compound further yielded a CC50 in data set [4] of 6800 nM.

For `COc1ccc(OC)c(CCNC(=S)Nc2ccc(Br)cn2)c1`, the EC50 is 48 nM in data set [1] and 1200 nM in data set [6]. Moreover, the selectivity ratio in data set [2] stood at 21; in data set [5], 15. In data set [3], it took 28 nM to reach half-maximal inhibition (IC50). In addition, the values for the CC50 in data set [4] and in data set [7] were 1000 nM and 18000 nM, respectively.

On to `C#CCCCOc1ccc(OC)cc1CCNC(=S)Nc1ccc(Br)cn1`, for which the EC50 in data set [1] amounted to 250 nM. Also, the selectivity ratio in data set [2] stood at 40. The IC50 in data set [3] worked out at 27 nM. Besides, in data set [4], the CC50 turned out to be 10000 nM.

As to `COc1ccc(OCC#N)c(CCNC(=S)Nc2ccc(Br)cn2)c1`, in data set [1], the EC50 is 120 nM. Moreover, the selectivity ratio in data set [2] was 46. Besides, the CC50 in data set [4] was found to be 5500 nM.

Consider `COC(=O)COc1ccc(OC)cc1CCNC(=S)Nc1ccc(Br)cn1`, for which, in data set [1], the EC50 came to 12000 nM. In addition, the selectivity ratio in data set [2] is 4. This compound had a half-maximal inhibitory concentration (IC50) in data set [3] of 100 nM. The compound further gave a CC50 in data set [4] of 48000 nM.

As for `COc1ccc(OCCCO)c(CCNC(=S)Nc2ccc(Br)cn2)c1`, in data set [1], the EC50 amounted to 98 nM. In data set [2], the selectivity ratio is 94. For the same compound, the half-inhibitory concentration (IC50) in data set [3] came out at 24 nM. It took 8500 nM to reach half-maximal cytotoxicity in data set [4] (CC50).

Take `COc1ccc(OCc2ccccc2)c(CCNC(=S)Nc2ccc(Br)cn2)c1`: the 50% effective concentration (EC50) in data set [1] turned out to be 220 nM. The selectivity ratio in data set [2] was found to be 18. In data set [4], the CC50 worked out at 4000 nM.

As to `COc1ccc(OCCOCc2ccccc2)c(CCNC(=S)Nc2ccc(Br)cn2)c1`, the EC50 in data set [1] turned out to be 2000 nM. Also, the selectivity ratio in data set [2] is 3. The compound further came in with a CC50 in data set [4] of 5800 nM.

For `C=CCOc1ccc(OC)cc1CCNC(=S)Nc1ccc(Br)cn1`, the EC50 in data set [1] amounted to 200 nM. The selectivity ratio in data set [2] came out at 55. Also, half-maximal cytotoxicity in data set [4] (CC50) was put at 11000 nM.

`CCCOc1ccc(OC)cc1CCNC(=S)Nc1ccc(Br)cn1`: the EC50 in data set [1] is 95 nM. For the same compound, the selectivity ratio in data set [2] was found to be 1. For the same compound, half-maximal cytotoxicity in data set [4] (CC50) was put at 100 nM.

Consider `CC#CCOc1ccc(OC)cc1CCNC(=S)Nc1ccc(Br)cn1`, for which the EC50 in data set [1] was 270 nM. Besides, in data set [2], the selectivity ratio came to 74. In data set [4], this compound yielded a cytotoxic concentration (CC50) of 20000 nM.

Source of the values: ChEMBL document CHEMBL1152198, “C-2-aryl O-substituted HI-236 derivatives as non-nucleoside HIV-1 reverse-transcriptase inhibitors” (Bioorg Med Chem, 2008).
